Experimental findings from ChEMBL document CHEMBL5126630, “Optimization of the Prodrug Moiety of Remdesivir to Improve Lung Exposure/Selectivity and Enhance Anti-SARS-CoV-2 Activity” (J Med Chem, 2022) are described below.

pEC50: −log10 of the molar value. Calls of active or inactive are those of the source. The rule behind the calls is not given here.

Series [1] can be described thus: Stability in human microsomes assessed as half life. In kind it is ADME, Microsome.
The nature of series [2]: Stability in hamster plasma assessed as half life. In kind it is ADME, cell-free, Cricetulus griseus. Conditions: chinese hamster.
The nature of series [3]: Stability in human plasma assessed as half life. In kind it is ADME, cell-free.
Series [4] in a line: Stability in hamster microsomes assessed as half life. In kind it is ADME, Cricetulus griseus, Microsome. Conditions: chinese hamster.
Series [5] is described as follows: Stability in mouse microsomes assessed as half life. In kind it is ADME, Microsome.
The nature of series [6]: Stability in mouse plasma assessed as half life. The format is ADME, cell-free.
Series [7] in a line: Prodrug activation in human Calu-3 cells assessed as NUC release at 10 uM measured upto 12 hrs by LC-MS analysis. In kind it is cell-based. Conditions: calu-3, 12 h. Put shortly:
(§1)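 Calu-3 cells (1–5 × 10^5/well) were cultured 12 h, then exposed to 10 μM drug at 37 °C for 2, 6 and 12 h (n = 3). Cells were detached with trypsin-EDTA, pelleted and washed three times with ice-cold PBS. Drug was extracted overnight at −20 °C in ice-cold 70% methanol, and supernatants were analysed by LC-MS.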

The subject of series [8] is SARS-CoV-2. Put plainly: Antiviral activity against SARS-CoV-2 infected in African green monkey Vero E6 cells assessed as protection against virus-induced cytopathic effect incubated for 2 days by CellTiter-Glo assay. The format is functional, organism-based. Conditions: Severe acute respiratory syndrome coronavirus 2, Vero 76, 48 h.
In series [9] the test system is SARS-CoV-2. In words: Antiviral activity against SARS-CoV-2 alpha B.1.1.7 infected in African green monkey Vero E6 cells assessed as protection against virus-induced cytopathic effect incubated for 2 days by CellTiter-Glo assay. The format is functional, organism-based. Particulars: Severe acute respiratory syndrome coronavirus 2, alpha B.1.1.7, Vero 76, 48 h.
A short description of series [10]: Drug metabolism in hamster lung assessed as NTP metabolite formation at 10 mg/kg, iv measured upto 24 hrs by LC-MS/MS analysis. The format is ADME, organism-based, Cricetulus griseus. Particulars: chinese hamster, in vivo. In short, it runs like this:
(§2)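 Female catheterized hamsters were dosed 10 mg/kg iv at 2 mg/mL; remdesivir was in 15% cyclodextrin at pH 3–3.5 and the prodrug in cyclodextrin or albumin. Two per group were sacrificed at 0.5–24 h. Tissues were homogenized in 70% methanol with internal standard. NTP was measured by ion-pairing LC-MS/MS (dimethylhexylamine/ammonium formate mobile phase), negative-ion MRM, against 10-point 5–5000 ng/mL standards. Exposure was reported as AUC.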

Another series relates to Vero 76. Put plainly: Cytotoxicity against African green monkey Vero E6 cells at 10 uM. The format is toxicity, cell-based. Conditions: chlorocebus sabaeus, vero 76, 10 µM.
Series [11] deals with SARS-CoV-2. Put plainly: Antiviral activity against SARS-CoV-2 gamma P.1 infected in African green monkey Vero E6 cells assessed as protection against virus-induced cytopathic effect incubated for 2 days by CellTiter-Glo assay. Conditions: Severe acute respiratory syndrome coronavirus 2, gamma P.1, Vero 76, 48 h. The format is functional, organism-based.
Series [12] in a line: Drug metabolism in hamster lymph node assessed as NTP metabolite formation at 10 mg/kg, iv measured upto 24 hrs by LC-MS/MS analysis. The format is ADME, organism-based, Cricetulus griseus. Particulars: chinese hamster, in vivo. Put shortly: as §2
Series [13] is described as follows: Prodrug activation in human Calu-3 cells assessed as ALA release at 10 uM measured upto 12 hrs by LC-MS analysis. Conditions: calu-3, 12 h. The format is cell-based. Put shortly: as §1
The nature of series [14]: Drug accumulation in hamster kidney at 10 mg/kg, iv measured upto 24 hrs by LC-MS/MS analysis. In kind it is ADME, organism-based, Cricetulus griseus. Conditions: chinese hamster, in vivo. In short, it runs like this:
(§3)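 Catheterized female hamsters received 10 mg/kg iv at 2 mg/mL. The remdesivir vehicle was 15% cyclodextrin at pH 3–3.5; the test prodrug was given in cyclodextrin or albumin formulation. Two animals per group were sacrificed at 0.5, 1, 4, 7 and 24 h. Tissues were homogenized in 5-fold 70% methanol with internal standard and supernatants analysed by LC-MS against 5–5000 ng/mL standard curves.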

The subject of series [15] is SARS-CoV-2. Put plainly: Antiviral activity against SARS-CoV-2 beta B.1.351 infected in African green monkey Vero E6 cells assessed as protection against virus-induced cytopathic effect incubated for 2 days by CellTiter-Glo assay. Conditions: Severe acute respiratory syndrome coronavirus 2, beta B.1.351, Vero 76, 48 h. In kind it is functional, organism-based.
In series [16] the test system is SARS-CoV-2. In words: Antiviral activity against SARS-CoV-2 infected in African green monkey Vero E6 cells assessed as reduction in viral titer incubated for 2 days by CellTiter-Glo assay. Particulars: Severe acute respiratory syndrome coronavirus 2; Vero 76; time 2.0 day. The format is functional, organism-based.
Series [17] can be described thus: Drug metabolism in hamster blood assessed as NTP metabolite formation at 10 mg/kg, iv measured upto 24 hrs by LC-MS/MS analysis. The format is ADME, organism-based, Cricetulus griseus. Particulars: chinese hamster, in vivo. In short, it runs like this: as §2
Series [18] has as its system SARS-CoV-2. Put plainly: Antiviral activity against SARS-CoV-2 delta B.1.617.2 infected in African green monkey Vero E6 cells assessed as protection against virus-induced cytopathic effect incubated for 2 days by CellTiter-Glo assay. In kind it is functional, organism-based. Conditions: Severe acute respiratory syndrome coronavirus 2, delta B.1.617.2, Vero 76, 48 h.

A short description of series [19]: Drug accumulation in hamster liver at 10 mg/kg, iv measured upto 24 hrs by LC-MS/MS analysis. Particulars: chinese hamster, in vivo. In kind it is ADME, organism-based, Cricetulus griseus. In short, it runs like this: as §3
Series [20] in a line: Prodrug activation in human Calu-3 cells assessed as NTP release at 10 uM measured upto 12 hrs by LC-MS analysis. Particulars: calu-3, 12 h. In kind it is cell-based. Put shortly:
as §1

Series [21] is described as follows: Drug metabolism in hamster spleen assessed as NTP metabolite formation at 10 mg/kg, iv measured upto 24 hrs by LC-MS/MS analysis. In kind it is ADME, organism-based, Cricetulus griseus. Particulars: chinese hamster, in vivo. In short, it runs like this: as §2

For `CCCCCCCCCCCCOC(=O)[C@H](C)NP(=O)(OC[C@H]1O[C@@](C#N)(c2ccc3c(N)ncnn23)[C@H](O)[C@@H]1O)Oc1cccc2ccccc12` (stereo not given in full), the half-life in series [1] was 6.11 min; in series [2], 158 min; in [3], 154 min; in series [4], 3.49 min.

Take `C[C@H](NP(=O)(OC[C@H]1O[C@@](C#N)(c2ccc3c(N)ncnn23)[C@H](O)[C@@H]1O)Oc1cccc2ccccc12)C(=O)OCc1ccccc1` (stereo not given in full): the half-life was determined as 1.05 min in [1], 55.8 min in [2], 52.4 min in [3] and 0.46 min in [4].

Consider `CCCCCCCCCCCCOC(=O)[C@H](C)NP(=O)(OC[C@H]1O[C@@](C#N)(c2ccc3c(N)ncnn23)[C@H](O)[C@@H]1O)Oc1ccccc1` (stereo not given in full), for which the half-life in series [1] was determined as 4.29 min; in [2], 71.2 min; in [3] it was 47.1 min; in series [4], 2.72 min.

As for `CCCCC/C=C\C/C=C\CCCCCCCCOC(=O)[C@H](C)NP(=O)(OC[C@H]1O[C@@](C#N)(c2ccc3c(N)ncnn23)[C@H](O)[C@@H]1O)Oc1cccc2ccccc12` (stereo not given in full), the half-life in series [1] was 19.7 min; in series [5], 13.6 min; in [6], 3.44 min; in series [2] it was 271 min; in series [3] it was 286 min; in series [4], 61.8 min.

Take `CCCCC/C=C\C/C=C\CCCCCCCCOC(=O)[C@H](C)NP(=O)(OC[C@H]1O[C@@](C#N)(c2ccc3c(N)ncnn23)[C@H](O)[C@@H]1O)Oc1ccccc1` (stereo not given in full): the Drug metabolism entry in series [7], in [10], in [12], in series [13], in series [17] and in series [20] was “Metabolite_Detected” in each case. Moreover, in [21], the Drug metabolism entry is given as “Metabolite_Detected”. Besides, the pEC50 with SARS-CoV-2 [8] is 6.40; in the series on SARS-CoV-2 [9], 5.60; in the series on SARS-CoV-2 [11] it was 5.77; in the series with SARS-CoV-2 [15], 4.80; with SARS-CoV-2 [18], 5.25. Besides, the half-life in [1] came out at 8.33 min; in series [5], 8.65 min; in series [6], 1.03 min; in series [2] it was 128 min; in [3] it was 192 min; in series [4], 16.2 min. The Activity entry in the series on Vero 76 was “Non-Toxic”. Also, the Drug uptake in series [14] and in series [19] was 80% each time. For the same compound, in the series on SARS-CoV-2 [16], the result was Active.

Take `CCC(CC)COC(=O)[C@H](C)N[P@](=O)(OC[C@H]1O[C@@](C#N)(c2ccc3c(N)ncnn23)[C@H](O)[C@@H]1O)Oc1ccccc1` [REMDESIVIR]: the Drug metabolism entry in series [7], in series [10], in series [12], in series [13], in [17] and in [20] was “Metabolite_Detected” throughout. In addition, the Drug metabolism result in series [21] is “Metabolite_Detected”. For the same compound, the pEC50 was 5.48 with SARS-CoV-2 [8]; 5.33 in the series with SARS-CoV-2 [9]; 5.43 in the series with SARS-CoV-2 [11]; 4.49 in the series with SARS-CoV-2 [15]; 5.04 with SARS-CoV-2 [18]. Also, the half-life is 0.86 min in [1], 54.5 min in [2], 40.7 min in series [3] and 0.48 min in series [4]. For the same compound, the Activity entry in the series on Vero 76 is on record as “Non-Toxic”. Besides, the Drug uptake in series [14] and in [19] was 80% each time. For the same compound, the outcome in the series on SARS-CoV-2 [16] was Active.
